The values that follow come from ChEMBL document CHEMBL4428033, “The Flavone Luteolin Inhibits Liver X Receptor Activation” (J Nat Prod, 2016).

Calls of active or inactive are those of the source. No cut-off for these calls is given here.

The subject of data set [1] is Mus musculus. Kind of data set: Antihyperlipidemic activity in ethanol-induced steatosis C57BL/6 mouse model assessed as inhibition of serum LDL cholesterol level at 50 mg/kg, po administered daily through oral gavage for 2 weeks by colorimetric method relative to control. It counts as functional. The settings on record: C57BL/6, po, 336 h.
Data set [2] has as its target T1, Liver X receptor (Homo sapiens) (UniProt Q13133+P55055). Kind of data set: Inhibition of T0901317-induced LXR-alpha/beta transactivation in human HepG2 cells assessed as reduction in SREBP-1c mRNA expression at 10 to 25 uM after 12 hrs by RT-PCR method. It counts as cell-based. The essentials:
(§1)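 HepG2 cells in low-glucose DMEM with 10% FBS, 37 °C, 5% CO2. Pretreated 1 h with T0901317 (0.01–10 μM, or 0.05 or 1 μM), or left in medium, then given luteolin 10, 25 or 50 μM for 12 h. Trizol RNA, SYBR-Green real-time RT-PCR for SREBP-1c, normalised to HPRT1. Pfaffl fold change versus medium control. Two independent experiments in duplicate, mean ± SEM.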

In data set [3] the target is T1, Liver X receptor (Homo sapiens). Nature of the data set: Inhibition of T0901317-induced LXR-alpha/beta transactivation in human HepG2 cells assessed as reduction in SREBP-1c mRNA expression at 50 uM after 12 hrs by RT-PCR method. It counts as cell-based. The procedure, abridged:
as §1

The target in data set [4] is T2, Oxysterols receptor LXR-alpha/beta (Mus musculus) (UniProt Q9Z0Y9+Q60644). Kind of data set: Inhibition of T0901317-induced LXR-alpha/beta transactivation in mouse RAW264.7 cells assessed as reduction in ABCA1 mRNA expression at 10 uM after 3 hrs by RT-PCR method. The format is cell-based. The procedure, abridged:
(§2)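 RAW 264.7 macrophages pretreated 1 h with T0901317 (0.01–10 μM, or 1 μM), or left in medium, then luteolin 10, 25 or 50 μM for 3 h. ABCA1 mRNA by SYBR-Green real-time RT-PCR, normalised to HPRT1. Pfaffl fold change versus medium control or the T0901317-treated sample. Three independent experiments in duplicate, mean ± SEM. One-way ANOVA with Dunnett's test.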

The target of data set [5] is T3, Oxysterols receptor LXR-beta (Homo sapiens) (UniProt P55055).
T3 sequence (whole entry): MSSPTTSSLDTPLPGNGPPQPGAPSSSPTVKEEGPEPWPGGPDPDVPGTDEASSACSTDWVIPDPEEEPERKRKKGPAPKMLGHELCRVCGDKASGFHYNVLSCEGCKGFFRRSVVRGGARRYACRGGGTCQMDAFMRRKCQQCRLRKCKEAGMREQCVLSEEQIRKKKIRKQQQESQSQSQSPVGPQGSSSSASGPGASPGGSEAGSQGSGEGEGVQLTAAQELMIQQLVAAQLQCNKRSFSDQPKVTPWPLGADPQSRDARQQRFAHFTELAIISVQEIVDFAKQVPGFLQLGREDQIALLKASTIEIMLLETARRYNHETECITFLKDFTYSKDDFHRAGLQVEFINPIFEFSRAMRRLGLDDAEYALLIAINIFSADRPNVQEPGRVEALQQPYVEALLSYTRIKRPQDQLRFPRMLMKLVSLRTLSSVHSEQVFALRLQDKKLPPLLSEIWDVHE
Nature of the data set: Inhibition of T0901317-induced human LXR-beta transcriptional activity at 10 uM after 22 hrs by cell based luciferase reporter gene assay. The essentials: (§3)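 Commercial LXRα or LXRβ luciferase reporter cells (nonhuman mammalian) kept in medium or given T0901317 0.01–10 μM, alone or with luteolin 10, 25 or 50 μM, for 22 h. Luminescence read per kit instructions, 500 ms read time. RLU plotted against log T0901317 concentration.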

Data set [6] concerns the target T3, Oxysterols receptor LXR-beta (Homo sapiens). Nature of the data set: Inhibition of T0901317-induced human LXR-beta transcriptional activity after 22 hrs by cell based luciferase reporter gene assay. The procedure, abridged:
as §3
In general terms: Reporter assays use an easily measured gene product as a stand-in for the process of interest.

Data set [7] deals with T4, Oxysterols receptor LXR-alpha (Homo sapiens) (UniProt Q13133).
T4 sequence (whole entry): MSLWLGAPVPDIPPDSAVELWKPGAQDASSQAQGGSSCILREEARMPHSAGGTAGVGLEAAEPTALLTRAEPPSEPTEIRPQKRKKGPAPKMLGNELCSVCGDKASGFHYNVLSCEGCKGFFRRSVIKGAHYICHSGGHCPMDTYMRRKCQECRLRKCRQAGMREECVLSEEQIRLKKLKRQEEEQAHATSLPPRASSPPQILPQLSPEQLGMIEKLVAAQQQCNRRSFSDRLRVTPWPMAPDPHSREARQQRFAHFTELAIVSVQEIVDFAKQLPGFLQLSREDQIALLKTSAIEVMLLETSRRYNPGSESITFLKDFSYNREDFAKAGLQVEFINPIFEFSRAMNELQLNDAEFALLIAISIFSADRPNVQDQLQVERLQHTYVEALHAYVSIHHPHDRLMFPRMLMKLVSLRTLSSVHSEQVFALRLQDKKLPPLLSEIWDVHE
Nature of the data set: Inhibition of T0901317-induced human LXR-alpha transcriptional activity at 10 uM after 22 hrs by cell based luciferase reporter gene assay. The essentials: as §3

Data set [8] has as its system HepG2. Kind of data set: Inhibition of T0901317-induced lipid accumulation in human HepG2 cells at 50 uM preincubated for 1 hr followed by T0901317 addition measured after 24 hrs by Oil Red-O dye based microscopic analysis. It counts as functional, cell-based. The essentials: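 HepG2 cells preincubated 1 h with luteolin 25 or 50 μM, then T0901317 5 μM added for 24 h. Fixed in 4% paraformaldehyde for 20 min at room temperature. Stained with Oil Red-O (0.6% stock diluted 6:4 with water) for 45 min at room temperature, washed, then imaged by microscopy; absorbance recorded.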

In data set [9] the test system is HepG2. Kind of data set: Cytotoxicity against human HepG2 cells assessed as reduction in cell viability at 10 to 50 uM after 12 hrs by MTT assay. The format is cell-based. Conditions: hepg2, 12 h. The procedure, abridged: (§4)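 Cells treated as in the RT-PCR assays (T0901317 pretreatment 1 h, then luteolin 10, 25 or 50 μM; 12 h for HepG2, 3 h for RAW 264.7). MTT added at 37 °C for 60 min (HepG2) or 15 min (RAW 264.7). Formazan dissolved in acidic 2-propanol and read at 570 nm, reference 620 nm.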
For orientation: Formazan colour is commonly taken as a measure of viable cells.

The target in data set [10] is T5, Oxysterols receptor LXR-alpha/beta (Mus musculus, UniProt Q9Z0Y9+Q60644).
T5 sequence (Q9Z0Y9 whole entry): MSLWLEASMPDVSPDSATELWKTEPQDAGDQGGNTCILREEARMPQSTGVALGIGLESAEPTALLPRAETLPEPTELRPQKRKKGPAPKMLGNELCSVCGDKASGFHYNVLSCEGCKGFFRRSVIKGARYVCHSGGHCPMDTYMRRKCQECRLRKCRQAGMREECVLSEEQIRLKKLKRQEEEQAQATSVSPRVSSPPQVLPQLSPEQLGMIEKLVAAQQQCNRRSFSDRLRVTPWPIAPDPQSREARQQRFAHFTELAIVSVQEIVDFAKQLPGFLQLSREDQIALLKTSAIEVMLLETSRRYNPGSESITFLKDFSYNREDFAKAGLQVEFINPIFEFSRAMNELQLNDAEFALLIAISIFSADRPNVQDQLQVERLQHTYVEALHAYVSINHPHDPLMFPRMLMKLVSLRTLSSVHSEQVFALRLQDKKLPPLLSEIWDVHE
T5 sequence (Q60644 whole entry): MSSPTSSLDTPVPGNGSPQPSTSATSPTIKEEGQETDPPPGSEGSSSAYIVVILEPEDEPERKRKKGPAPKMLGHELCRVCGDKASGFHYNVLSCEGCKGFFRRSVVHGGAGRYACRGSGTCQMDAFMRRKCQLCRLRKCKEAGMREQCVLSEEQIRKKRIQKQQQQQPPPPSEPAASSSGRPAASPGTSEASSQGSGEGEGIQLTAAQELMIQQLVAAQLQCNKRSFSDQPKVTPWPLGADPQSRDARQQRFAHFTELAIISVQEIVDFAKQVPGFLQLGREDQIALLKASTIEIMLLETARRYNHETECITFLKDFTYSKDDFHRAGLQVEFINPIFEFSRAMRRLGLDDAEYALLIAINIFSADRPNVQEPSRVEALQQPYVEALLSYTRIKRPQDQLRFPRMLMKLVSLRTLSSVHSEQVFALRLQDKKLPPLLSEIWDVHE
Nature of the data set: Transactivation of LXR-alpha/beta in mouse RAW264.7 cells assessed as upregulation of ABCA1 mRNA expression at 10 to 50 uM after 3 hrs by RT-PCR method. The format is cell-based. Conditions: raw264.7, 3 h. The essentials:
as §2

Data set [11] concerns the target T6, Liver X receptor (Homo sapiens, UniProt Q13133+P55055).
T6 sequence (Q13133 whole entry): T4 sequence (whole entry)
T6 sequence (P55055 whole entry): T3 sequence (whole entry)
Kind of data set: Transactivation of LXR-alpha/beta in human HepG2 cells assessed as upregulation of SREBP-1c mRNA expression at 10 to 50 uM after 12 hrs by RT-PCR method. It counts as cell-based. The settings on record: hepg2, 12 h. The procedure, abridged: as §1

For data set [12], the system named is RAW264.7. Nature of the data set: Cytotoxicity against mouse RAW264.7 cells assessed as reduction in cell viability at 10 to 50 uM after 3 hrs by MTT assay. The format is cell-based. Conditions: raw264.7, 3 h. The procedure, abridged: as §4
Data set [13] concerns Mus musculus. Nature of the data set: Antihyperlipidemic activity in ethanol-induced steatosis C57BL/6 mouse model assessed as inhibition of serum triacylglycerol level at 50 mg/kg, po administered daily through oral gavage for 2 weeks by colorimetric method relative to control. The format is functional. Conditions: C57BL/6, po, 336 h.
The target in data set [14] is T3, Oxysterols receptor LXR-beta (Homo sapiens). Kind of data set: Transactivation of human LXR-beta at 10 to 50 uM after 22 hrs by cell based luciferase reporter gene assay. The essentials:
as §3

Data set [15] addresses T4, Oxysterols receptor LXR-alpha (Homo sapiens). Nature of the data set: Transactivation of human LXR-alpha at 10 to 50 uM after 22 hrs by cell based luciferase reporter gene assay. The essentials: as §3
For data set [16], the target named is T2, Oxysterols receptor LXR-alpha/beta (Mus musculus). Kind of data set: Inhibition of T0901317-induced LXR-alpha/beta transactivation in mouse RAW264.7 cells assessed as reduction in ABCA1 mRNA expression after 3 hrs by RT-PCR method. The format is cell-based. The essentials: as §2
In data set [17] the target is T4, Oxysterols receptor LXR-alpha (Homo sapiens). Kind of data set: Inhibition of T0901317-induced human LXR-alpha transcriptional activity after 22 hrs by cell based luciferase reporter gene assay. The procedure, abridged:
as §3

Data set [18] concerns the target T2, Oxysterols receptor LXR-alpha/beta (Mus musculus). Nature of the data set: Inhibition of T0901317-induced LXR-alpha/beta transactivation in mouse RAW264.7 cells assessed as reduction in ABCA1 mRNA expression at 50 uM after 3 hrs by RT-PCR method relative to control. The format is cell-based. The essentials: as §2
Data set [19] has the same target. Kind of data set: Inhibition of T0901317-induced LXR-alpha/beta transactivation in mouse RAW264.7 cells assessed as reduction in ABCA1 mRNA expression at 25 uM after 3 hrs by RT-PCR method relative to control. It counts as cell-based. The procedure, abridged: as §2

On to `O=c1cc(-c2ccc(O)c(O)c2)oc2cc(O)cc(O)c12` [LUTEOLIN], for which the inhibition in vivo (usually the share of the control response that was lost under treatment) at 50 mg/kg in data set [1] stood at 52%; in [13] it was 22%. Also, the inhibition entry in data set [2], in data set [4], in data set [5] and in data set [7] was “inactive” throughout. The inhibition entry in data set [3] and in data set [8] was “Active” throughout. Further, the inhibition – broadly, how much of the control response was suppressed – in data set [6] was “Dose-dependent effect”; in data set [16] it was “Dose-dependent effect”; in [17], “Dose-dependent effect”; in data set [18], 64%; in [19] it was 41%. Further, the Activity result is reported as “Non-Toxic” in data set [9], “Not Active” in [10], “Not Active” in [11] and “Non-Toxic” in data set [12]. Besides, the result in data set [14] and in data set [15] was inactive.
